Assay results from different studies.
Lines come from different studies, so protocols differ.
Target: Casein kinase I isoform gamma-3 (CSNK1G3, Homo sapiens, UniProt Q9Y6M4)

| SMILES | read-out | technique | tested at | remaining binding |
| --- | --- | --- | --- | --- |
| Cc1nc(N2CC[C@@H](O)C2)ncc1-c1cc(C(F)(F)F)cc2[nH]ncc12 | cell-free assay | competition with immobilised ligand | 1 µM | 74% |
| CN(C)c1nccc(-c2cnn3ncccc23)n1 | binding |  | 1 µM | 82% |
| FC(F)(F)Oc1cccc(-c2cnc3ccc(-c4ccncc4)nn23)c1 | cell-free assay | competition with immobilised ligand | 5 µM | 84% |
| CNCc1ccccc1-c1csc([C@H](C)Nc2nc(C)nc3cc(OC)c(OC)cc23)c1 | cell-free assay | competition with immobilised ligand | 1 µM | 93% |
| O=C(Nc1c[nH]nc1C(=O)NC1CCNCC1)c1cc(F)cc(F)c1 | binding | competition with immobilised ligand | 1 µM | 98% |
| N#Cc1ccc(Nc2ccc3[nH]c(=O)[nH]c3c2)c(Cl)c1 | cell-free assay | competition with immobilised ligand | 1 µM | 99% |
| CN(C)c1nccc(-c2cnc3ncccn23)n1 | binding |  | 1 µM | 70% |
| CCN1CCN(Cc2ccc(C(=O)Nc3ccc(C)c(Oc4ccc5c(c4)CC(=O)N5)c3)cc2C(F)(F)F)CC1 | binding | competition with immobilised ligand | 1 µM | 100% |
| O=C(NCCCN1CCOCC1)c1ccc(Nc2ncc(Cl)c(-c3ccc(Cl)s3)n2)cc1 | binding | competition with immobilised ligand | 1 µM | 100% |
| N[C@@H]1CCN(c2nccc(-c3cnn4ncccc34)n2)C1 | binding |  | 1 µM | 100% |
| O=C(c1ccc(Nc2nccc(-c3cc4ccccc4s3)n2)cc1)N1CCC(N2CCCC2)CC1 | binding | competition with immobilised ligand | 1 µM | 100% |
| CS(=O)(=O)N1CCCC(NC(=O)[C@H](CCC2CCCCC2)NC(=O)c2ccc(CNc3ncnc4c3nnn4-c3ccccc3)cc2)C1 (some centres unmarked) | cell-free assay | competition with immobilised ligand | 0.1 µM | 100% |
| COc1cnc(Nc2cccc(S(N)(=O)=O)c2)nc1N1CCN(c2ccccc2)C(=O)C1 | binding | competition with immobilised ligand | 1 µM | 87% |
| CN(C)c1ncc(F)c(-c2cnn3ncccc23)n1 | binding |  | 1 µM | 100% |
| CSc1cccnc1N1CCN(Cc2nc3ccccc3[nH]2)CC1 | cell-free assay | competition with immobilised ligand | 1 µM | 86% |
| C[C@H]1CCN(c2nccc(-c3cnn4ncccc34)n2)C1 | binding |  | 1 µM | 91% |
| Cc1cnc(Nc2ccc(C(=O)N3CCC(N4CCCC4)CC3)cc2)nc1-c1cc2ccccc2s1 | binding | competition with immobilised ligand | 1 µM | 100% |
| CC(=O)N1CCC(c2ccc(C(=O)NC3=NCCN3)cc2C(F)(F)F)CC1 | cell-free assay | competition with immobilised ligand | 1 µM | 100% |
| COc1cnc(Nc2cccc(S(N)(=O)=O)c2)nc1N1CCN(c2ccccc2)CC1 | binding | competition with immobilised ligand | 1 µM | 100% |
| COc1ccnn2ncc(-c3ccnc(N(C)C)n3)c12 | binding |  | 1 µM | 97% |
